Assay results published in ChEMBL document CHEMBL1142540, “Novel piperidinylpyrimidine derivatives as inhibitors of HIV-1 LTR activation” (Bioorg Med Chem, 2008).

How the values were obtained:
PBMC = assay: Inhibition of LPS-stimulated TNFalpha production in human PBMC; assay type: functional, cell-based
In short: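 Human PBMC from healthy donors isolated by Ficoll-Paque, seeded at 1×10^5 cells/well in RPMI 1640 with 10% heat-inactivated FBS and L-glutamine. Stimulated with LPS 0.1 ug/ml final, compound added at the same time (DMSO below 0.1%), 20 h; supernatants collected for TNF-α.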

[1] = Inhibition of HIV1 LTR-driven CAT gene expression in Tat-stimulated human JURKAT cells; assay type: cell-based; conditions: Human immunodeficiency virus 1, Jurkat
In short: (§1)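 Jurkat cells co-electroporated (140 V) with LTR-CAT p469 plus pSV-Tat using DEAE-dextran, cultured 20 h, then treated with compound alone (no PMA) for 24 h at 37 °C.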

[2] = Inhibition of HIV1 LTR-driven CAT gene expression in PMA-stimulated human JURKAT cells; assay type: cell-based; conditions: Human immunodeficiency virus 1, Jurkat
In short: (§2)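 Jurkat cells electroporated (140 V) with HIV-1 LTR-CAT plasmid p469 using DEAE-dextran and cultured 20 h. Cells then stimulated with PMA 10 ng/ml in presence of compound for 24 h at 37 °C, lysed by freeze-thaw.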

Jurkat [3] = assay: Inhibition of HIV1 LTR-driven CAT gene expression in Tat-stimulated human JURKAT cells at 1 uM; assay type: cell-based; conditions: Human immunodeficiency virus 1; in short: as §1
Jurkat [4] = assay: Cytotoxicity against human JURKAT cells; assay type: cell-based
In short: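 Cell number of treated Jurkat cells counted by Coulter counter to assess inhibition of proliferation.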

Jurkat [5] = assay: Inhibition of HIV1 LTR-driven CAT gene expression in PMA-stimulated human JURKAT cells at 5 uM; assay type: cell-based; conditions: Human immunodeficiency virus 1; in short: as §2
[6] = system: Peritoneal macrophage cell; assay: Inhibition of LPS-stimulated TNFalpha production in BALB/c mouse peritoneal macrophages by ELISA; assay type: functional, cell-based
In short: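 Thioglycolate-elicited peritoneal macrophages from 5-week-old female BALB/c mice, adherent cells at 2×10^5/well in MEM with 10% FBS. LPS 10 ug/ml final, added together with compound (DMSO below 0.1%), 20 h. Supernatant TNF-α measured by sandwich ELISA against recombinant mouse TNF-α standard curve, absorbance at 450 nm.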

[7] = Inhibition of HIV1 LTR-driven CAT gene expression in PMA-stimulated HEK293-27-2 cells assessed as […]; conditions: Human immunodeficiency virus 1
[8] = Inhibition of Tat-induced HIV1 LTR transactivation in human HeLa cells assessed as CAT expression after 2 days; assay type: cell-based; conditions: Human immunodeficiency virus 1, HeLa, 48 h
[9] = Inhibition of Tat-induced HIV1 LTR transactivation; set-up: species or system Human immunodeficiency virus 1
In short: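 Jurkat cells electroporated at 140 V with HIV-1 LTR-CAT plasmid p469 (1 µg) plus pSV-Tat (0.5 µg) and DEAE-dextran, then cultured 20 h at 37 °C. Cells were exposed to compound without PMA for 24 h and lysed. Reported as % inhibition at 5 µM or IC50, single determination.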

SMILES | IC50 [2] [nM] | Activity (Jurkat [4]) | inhibition (Jurkat [5]) [%] | other results
COc1ccc(OC)c(Cc2cc(C3CCN(C(=O)c4ccc5c(c4)OCO5)CC3)nc(N)n2)c1 | 200 | Non-toxic |  | IC50 (PBMC): 7700 nM; IC50 [1]: < 1000 nM; inhibition (Jurkat [3]): 58%
COc1ccc(Cc2cc(C3CCN(C(=O)c4ccc5c(c4)OCO5)CC3)no2)cc1 | > 5000 | Non-toxic | 36 | 
COc1ccc(Cc2cc(C3CCN(C(=O)c4ccc5ocnc5c4)CC3)nc(N)n2)cc1 | > 5000 | Non-toxic | -7 | 
COc1ccc(Cc2cc(C3CCN(C(=O)c4ccc5c(c4)OCO5)CC3)ncn2)cc1 | 500 | Non-toxic |  | 
COc1ccc(Cc2cc(C3CCN(C(=O)c4ccc(Cl)cc4)CC3)nc(N)n2)cc1 | > 5000 | Non-toxic | 21 | IC50 [6]: 600 nM
Nc1nc(Cc2ccc(OCc3ccccc3)cc2)cc(C2CCN(C(=O)c3ccc4c(c3)OCO4)CC2)n1 | 1200 | Non-toxic |  | IC50 [1]: 2100 nM
COc1ccc(Cc2cc(C3CCN(C(=O)c4ccc5occc5c4)CC3)nc(N)n2)cc1 | > 5000 | Non-toxic | 4 | 
CCCCCCCC(=O)N1CCC(c2cc(Cc3ccc(OC)cc3)nc(N)n2)CC1 | > 5000 | Non-toxic | 19 | 
COc1ccc(Cc2cc(C3CCN(C(=O)Cc4ccc5c(c4)OCO5)CC3)nc(N)n2)cc1 | > 5000 | Non-toxic | 16 | 
COc1ccc(Cc2cc(C3CCN(C(=O)c4ccc5ncoc5c4)CC3)nc(N)n2)cc1 | > 5000 | Non-toxic | -8 | 
COc1ccc(Cc2cc(C3CCN(C(=O)c4ccc5nsnc5c4)CC3)nc(N)n2)cc1 | > 5000 | Non-toxic | 4 | 
Nc1nc(-c2ccccc2)cc(C2CCN(C(=O)c3ccc4c(c3)OCO4)CC2)n1 | > 5000 | Non-toxic | 47 | 
COc1ccc(Cc2cc(C3CCN(C(=O)Cc4ccc(OC)c(OC)c4)CC3)nc(N)n2)cc1 | > 5000 | Non-toxic | 7 | 
COc1cccc(Cc2cc(C3CCN(C(=O)c4ccc5c(c4)OCO5)CC3)nc(N)n2)c1 | 300 | Non-toxic |  | IC50 (PBMC): 2700 nM
COc1ccc(Cc2cc(C3CCN(C(=O)c4ccc5ccoc5c4)CC3)nc(N)n2)cc1 | > 5000 | Non-toxic | 2 | 
COc1ccc(-c2c(C)nc(N)nc2C2CCN(C(=O)c3ccc4c(c3)OCO4)CC2)cc1 | > 5000 | Non-toxic | 31 | 
Nc1nc(CCc2ccccc2)cc(C2CCN(C(=O)c3ccc4c(c3)OCO4)CC2)n1 | 2100 | Non-toxic |  | 
COc1ccc(-c2cc(C3CCN(C(=O)c4ccc5c(c4)OCO5)CC3)nc(N)n2)cc1 | 1900 | Non-toxic |  | 
COc1ccc(Cc2cc(C3CCN(C(=O)c4ccc5c(c4)CCO5)CC3)nc(N)n2)cc1 | > 5000 | Non-toxic | -8 | 
COc1ccc(Cc2cc(C3CCN(C(=O)c4ccc5[nH]ccc5c4)CC3)nc(N)n2)cc1 | > 5000 | Non-toxic | 1 | 
Nc1nc(Cc2ccc(Br)cc2)cc(C2CCN(C(=O)c3ccc4c(c3)OCO4)CC2)n1 | 700 | Non-toxic |  | 
COc1ccc(Cc2cc(C3CCN(C(=O)c4ccc5c(c4)OCO5)CC3)nc(N)n2)cc1OC | 600 | Non-toxic |  | IC50 (PBMC): 3200 nM
CSc1ccc(Cc2cc(C3CCN(C(=O)c4ccc5c(c4)OCO5)CC3)nc(N)n2)cc1 | 200 | Non-toxic |  | IC50 [1]: < 1000 nM; inhibition (Jurkat [3]): 57%
COc1ccc(Cc2cc(C3CCN(C(C)=O)CC3)nc(N)n2)cc1 | > 5000 | Non-toxic | 0 | 
COc1ccc(Cc2cc(C3CCN(C(=O)c4ccc5c(c4)OCO5)CC3)nc(N)n2)cc1 | 600 | Non-toxic | 86 | IC50 (PBMC): 1900 nM; IC50 [1]: 4000 nM; IC50 [6]: 600 nM
Cc1cc(C2CCN(C(=O)c3ccc4c(c3)OCO4)CC2)nc(N)n1 | > 5000 | Non-toxic | 10 | 

SMILES | IC50 [2] [nM] | Activity (Jurkat [4]) | inhibition (Jurkat [5]) [%] | other results
COc1ccc(Cc2cc(C3CCN(C(=O)c4ccc5c(c4)OCO5)CC3)nc(Cl)n2)cc1 | 700 | Non-toxic |  | 
Nc1nc(Cc2ccc3c(c2)OCO3)cc(C2CCN(C(=O)c3ccc4c(c3)OCO4)CC2)n1 | 700 | Non-toxic |  | IC50 (PBMC): 3300 nM
Nc1nc(Cc2ccc(O)cc2)cc(C2CCN(C(=O)c3ccc4c(c3)OCO4)CC2)n1 | > 5000 | Non-toxic | 36 | 
CC(=O)CCCCn1c(=O)c2c(ncn2C)n(C)c1=O [PENTOXIFYLLINE] |  |  |  | IC50 [7]: 500000 nM
CS(=O)(=O)c1ccc(Cc2cc(C3CCN(C(=O)c4ccc5c(c4)OCO5)CC3)nc(N)n2)cc1 | > 5000 | Non-toxic | 37 | 
C[S+]([O-])c1ccc(Cc2cc(C3CCN(C(=O)c4ccc5c(c4)OCO5)CC3)nc(N)n2)cc1 (configuration not stated) | > 5000 | Non-toxic | 27 | 
COc1ccc(Cc2cc(C3CCN(C(=O)c4ccc5c(c4)OCO5)CC3)on2)cc1 | > 5000 | Non-toxic | 35 | 
COc1ccc(Cc2cc(C3CCN(C(=O)c4ccc([N+](=O)[O-])cc4)CC3)nc(N)n2)cc1 | > 5000 | Non-toxic | 23 | IC50 [6]: 700 nM
Nc1nc(Cc2ccc(Cl)cc2)cc(C2CCN(C(=O)c3ccc4c(c3)OCO4)CC2)n1 | 1300 | Non-toxic |  | IC50 (PBMC): 13000 nM; IC50 [1]: 7100 nM
COc1ccc(Cc2cc(C3CCN(C(=O)c4ccc(Cl)c(Cl)c4)CC3)nc(N)n2)cc1 | > 5000 | Non-toxic | 17 | IC50 [6]: 700 nM
C[S+]([O-])c1ccc(-c2nc(-c3ccc(F)cc3)c(-c3ccncc3)[nH]2)cc1 (configuration not stated) [SB-203580] |  |  |  | IC50 [8]: 100 nM
COc1ccc(Cc2cc(C3CCN(Cc4ccc5c(c4)OCO5)CC3)nc(N)n2)cc1 | > 5000 | Non-toxic | -2 | 
COc1ccc(Cc2cc(C3CCN(C(=O)c4ccc5c(c4)OCCO5)CC3)nc(N)n2)cc1 | > 5000 | Non-toxic | 7 | 
Nc1nc(C2CCN(C(=O)c3ccc4c(c3)OCO4)CC2)c2ccccc2n1 | 2600 | Non-toxic |  | 
COc1ccc(Cc2cc(C3CCN(C(=O)c4ccc5c(c4)OCO5)CC3)n[nH]2)cc1 | > 5000 | Non-toxic | 35 | 
COc1ccc(Cc2cc(C3CCN(C(=O)c4cccc5c4OCO5)CC3)nc(N)n2)cc1 | > 5000 | Non-toxic | 13 | 
Nc1nc(Cc2ccccc2)cc(C2CCN(C(=O)c3ccc4c(c3)OCO4)CC2)n1 | 800 | Non-toxic |  | IC50 (PBMC): 3200 nM
COc1ccc(Cc2cc(C3CCN(C(=O)c4ccccc4)CC3)nc(N)n2)cc1 | > 5000 | Non-toxic | 19 | 
COc1cc(Cc2cc(C3CCN(C(=O)c4ccc5c(c4)OCO5)CC3)nc(N)n2)cc(OC)c1 | 300 | Non-toxic |  | IC50 (PBMC): 3300 nM; IC50 [1]: < 1000 nM; inhibition (Jurkat [3]): 56%
Cn1cc(C(=O)O)c(=O)c2cc(F)c(N3CC=C(c4ccccc4)CC3)c(C(F)(F)F)c21 [FLUOROQUINOLINE K37] |  |  |  | IC50 [8]: < 160 nM
COc1ccc(Cc2cc(C3CCN(C(=O)c4ccc(OC)cc4)CC3)nc(N)n2)cc1 | > 5000 | Non-toxic | -5 | IC50 [6]: 500 nM
COc1ccc(Cc2cc(C3CCN(C(=O)c4ccc(OC)c(OC)c4)CC3)nc(N)n2)cc1 | > 5000 | Non-toxic | 14 | IC50 [6]: 900 nM
Nc1nc(-c2ccc(Cl)cc2)cc(C2CCN(C(=O)c3ccc4c(c3)OCO4)CC2)n1 | > 5000 | Non-toxic | 42 | 
COc1ccc(Cc2cc(C3CCN(C(=O)c4ccc5c(c4)OCO5)CC3)nc(=O)[nH]2)cc1 | > 5000 | Non-toxic |  | 
O=C1CN=C(c2ccc[nH]2)c2cc(Cl)ccc2N1 |  |  |  | IC50 [9]: 100 nM
